Activity calls are given as the source filed them. The calls are words filed in the database; no cut-off is given here.
Experiments:
[1] = biological target: DNA polymerase I, thermostable (Thermus aquaticus) (UniProt P19821); assay: (§1) Inhibition of Thermus aquaticus taq DNA polymerase by PCR analysis
Summary of the method: (§2)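 PCR with 2.5 U Taq polymerase in 40 mM Tris-acetate pH 8.3, 15 mM MgCl2, […], 2.5 mM each dNTP; compounds in DMSO at varying concentrations. 35 cycles: 95 °C 1 min, anneal 56 °C, extend 72 °C 90 s. Ethidium bromide-stained gel band intensities scanned; IC50 = concentration inhibiting activity 50%.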

[2] = biological target: DNA polymerase I, thermostable (Thermus aquaticus, UniProt P19821); assay: as §1; summary of the method: as §2
Sequence of DNA polymerase I, thermostable (P19821 whole entry): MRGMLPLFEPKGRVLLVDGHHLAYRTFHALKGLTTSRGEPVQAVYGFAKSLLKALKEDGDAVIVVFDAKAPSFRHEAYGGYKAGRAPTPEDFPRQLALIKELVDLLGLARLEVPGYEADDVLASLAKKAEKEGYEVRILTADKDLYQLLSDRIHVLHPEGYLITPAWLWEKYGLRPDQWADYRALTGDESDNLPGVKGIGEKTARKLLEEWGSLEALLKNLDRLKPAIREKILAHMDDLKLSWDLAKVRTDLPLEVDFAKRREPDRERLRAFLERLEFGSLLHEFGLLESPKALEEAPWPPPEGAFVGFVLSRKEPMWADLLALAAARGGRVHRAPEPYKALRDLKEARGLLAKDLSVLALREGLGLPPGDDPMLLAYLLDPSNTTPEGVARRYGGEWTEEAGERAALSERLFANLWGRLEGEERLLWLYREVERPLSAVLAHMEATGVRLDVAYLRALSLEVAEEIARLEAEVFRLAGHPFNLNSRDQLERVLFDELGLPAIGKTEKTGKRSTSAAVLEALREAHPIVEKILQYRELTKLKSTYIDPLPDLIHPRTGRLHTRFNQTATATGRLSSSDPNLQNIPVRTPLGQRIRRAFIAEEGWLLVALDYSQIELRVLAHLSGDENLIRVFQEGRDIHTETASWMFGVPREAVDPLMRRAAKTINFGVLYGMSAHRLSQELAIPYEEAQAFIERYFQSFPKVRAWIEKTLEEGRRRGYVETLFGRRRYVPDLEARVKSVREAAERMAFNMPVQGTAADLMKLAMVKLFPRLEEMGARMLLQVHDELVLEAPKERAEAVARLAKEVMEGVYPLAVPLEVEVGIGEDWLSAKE

[3] = Inhibition of MMLV reverse transcriptase using desoxynucleotide triphosphate as substrate after 10 mins by RT-PCR analysis; set-up: species or system Moloney murine leukemia virus
Summary of the method: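 Reverse transcription mix: 1 µg RNA in commercial buffer, 2.0 U MMLV-RT, 20 µM random primers, 1.0 mM each dNTP; compounds (DMSO) added at varying concentrations during RT step. Heated 70 °C 10 min, then incubated 1 h at […]. Products on ethidium bromide-stained agarose gel, band intensities quantified by scanning; IC50 = concentration giving 50% inhibition.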

Sequence of DNA polymerase I, thermostable (Thermus aquaticus) (P19821 whole entry): as above

SMILES | inhibition [1] | IC50 [2] | IC50 [3]
COc1cc2c(c3oc(=O)ccc13)OCO2 | inactive | – | –
C=CCc1c(O)c2ccccc2oc1=O | inactive | – | 51 µM
CC(C)(O)C(O)COc1c2c(cc3oc(=O)ccc13)OCO2 (stereo unspecified) | inactive | – | –
CC(C)(O)C(Br)COc1c2c(cc3oc(=O)ccc13)OCO2 (stereo unspecified) | – | 57.9 µM | –
O=c1ccc2ccccc2o1 [COUMARIN] | inactive | – | 38.6 µM

The next lines start with the values.

inhibition [1] | IC50 [2] | IC50 [3] | SMILES
– | 48.1 µM | – | C/C(=C\COc1c2c(cc3oc(=O)ccc13)OCO2)CO
inactive | – | – | CC(C)=CCOc1c2c(cc3oc(=O)ccc13)OCO2
inactive | – | – | C/C(C=O)=C\COc1c2c(cc3oc(=O)ccc13)OCO2
inactive | – | – | CC(C)(O)C(=O)COc1c2c(cc3oc(=O)ccc13)OCO2

Reference: ChEMBL document CHEMBL3112585, “Inhibition of reverse transcriptase and Taq DNA polymerase by compounds possessing the coumarin framework” (Bioorg Med Chem Lett, 2014)
